Bioassay records: PubChem, several laboratories
Only some compounds are listed: those with a hit (about 3.4% of all), similar ones and a draw of the others.
MEKK2 WT-MEK5 – raises or lowers MEK5 binding to wildtype human MEKK2 PB1 domain. Q9Y2U5. bead flow cytometry, Alexa488-MEK5 binding to MEKK2 WT; actives lie on both sides. binding response (% of control), % at 10 µM. 1.1% of 290,000 active. AID 1531; in the data active = binding response below about 67% or above about 130%
IMP-1 inhibitor – inhibitors of Pseudomonas aeruginosa IMP-1 metallo-beta-lactamase. purified IMP-1, nitrocefin hydrolysis, epi-absorbance fluorescence. inhibition, % at 5.6 µM. 0.45% of 290,000 active;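 active = inhibition above the mean plus 3 SD of all compounds in the same screening run, cut at about 4.5% in these data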;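 note: 0% = IMP-1 with DMSO and 100% = DMSO wells lacking enzyme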
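Assay system: purified recombinant IMP-1 beta-lactamase. Input: IMP-1 0.2 nM before substrate addition. Buffer or medium: Zinc- and detergent-supplemented HEPES buffer, pH 7.1. Schedule: 25 °C, 15 min preincubation, 25 min reaction. Signal: Epi-absorbance fluorescence, 480 nm excitation, 530 nm emission. Evaluation: percent inhibition from optical density relative to buffer-blank wells.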
MEKK2mut PB1 HTS – signal of MEK5 binding to mutant human MEKK2 PB1 domain; bead flow cytometry, Alexa488-MEK5 binding to MEKK2 mutant; percent response, % at 10 µM; 0.35% of 290,000 active; AID 1530; in the data active = percent response above about 24%, passing the limit was not always enough
VIM-2 inhibitor – blocks Pseudomonas aeruginosa VIM-2 metallo-beta-lactamase; 0.89% of 290,000 active; purified VIM-2, nitrocefin hydrolysis, epi-absorbance fluorescence; inhibition, % at 5.6 µM; AID 1527;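 active = inhibition above the mean of all tested compounds plus 3 SD, cutoff set per screening run, cut at about 7.5% in these data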;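 note: red hydrolysis product quenches plate fluorescence so inhibitors raise well fluorescence; 0% = enzyme with DMSO and 100% = DMSO without enzyme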
MEKK3 PB1 HTS – modulators (inhibitors or enhancers) of MEK5 binding to human MEKK3 PB1 domain | 1.4% of 290,000 active | bead-based flow cytometry, Alexa488-MEK5 binding to MEKK3; actives lie on both sides; 0 = blocked by unlabeled MEK5, 100 = vehicle | binding response (% of control), % at 10 µM | AID 1529 | Q99759;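 active = binding response more than 3 SD above or below the average of its plate-row segment, actives on both sides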;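 note: Alexa488 bead fluorescence after subtracting the streptavidin-only scavenger bead signal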
Target sequence (Q99759 whole entry, looked up, the tested form may be a part): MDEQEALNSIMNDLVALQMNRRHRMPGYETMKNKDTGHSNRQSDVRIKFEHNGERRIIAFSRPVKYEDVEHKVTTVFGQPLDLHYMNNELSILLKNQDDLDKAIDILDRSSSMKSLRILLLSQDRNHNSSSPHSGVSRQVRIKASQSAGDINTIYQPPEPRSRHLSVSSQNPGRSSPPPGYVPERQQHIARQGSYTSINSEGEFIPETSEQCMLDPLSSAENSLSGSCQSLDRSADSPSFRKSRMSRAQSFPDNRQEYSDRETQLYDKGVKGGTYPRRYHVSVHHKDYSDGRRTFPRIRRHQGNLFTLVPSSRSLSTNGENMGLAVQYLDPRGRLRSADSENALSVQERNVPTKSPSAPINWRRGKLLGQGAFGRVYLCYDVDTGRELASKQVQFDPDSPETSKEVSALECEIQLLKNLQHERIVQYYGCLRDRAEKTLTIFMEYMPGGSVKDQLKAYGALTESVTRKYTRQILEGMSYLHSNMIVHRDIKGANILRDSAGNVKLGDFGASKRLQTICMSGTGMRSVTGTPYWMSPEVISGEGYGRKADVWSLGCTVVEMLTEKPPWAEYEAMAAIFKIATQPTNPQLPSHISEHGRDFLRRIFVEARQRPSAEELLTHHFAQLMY
The depositor's hits bear a star; . = not tested or not shown; [ ] = another dose, or the depositor's remark.

SMILES	MEKK2 WT-MEK5	IMP-1 inhibitor	MEKK2mut PB1 HTS	VIM-2 inhibitor	MEKK3 PB1 HTS
Cc1cccc(C)c1NC(=O)c1ccccc1C(=O)O	100.0	-0.7	1.0	0.6	102.0
Cc1ccccc1-c1nc(CN2CCC(C(=O)NCCCN3CCCC3)CC2)c(C)o1	198.0*	-0.2	51.0*	-1.9	102.0
Cc1ccc(CN2CC34C=CC(O3)C(C(=O)NCc3ccc5c(c3)OCO5)C4C2=O)cc1 (stereo not drawn)	125.0	-2.2	8.0	-0.1	128.0*
CC(=O)Nc1ccc(NS(=O)(=O)c2ccc(-c3cnc(C4CC4)o3)cc2)cc1	100.0	0.1	1.0	-0.4	99.0
CCCCCn1c(N)c(-c2nc3ccccc3s2)c2c([N+](=O)[O-])nn(C)c(=O)c21	98.0	6.9*	4.0	0.1	94.0
CCN1CCN(CCCNC(=O)Cn2cc3c(n2)CCCC3)CC1	98.0	-3.5	-1.0	-0.7	101.0
COC(=O)c1sccc1NC(=O)CSc1nnnn1-c1ccccc1C	101.0	-3.4	1.0	-4.8	99.0
CC(C)OCCCN1C(=O)c2[nH]nc(-c3ccccc3O)c2C1c1cccc(Cl)c1 (stereo not drawn)	110.0	-2.0	3.0	-4.3	138.0*
COC(=O)c1ccc(NC(=O)c2ccc(NC(=O)c3ccco3)cc2)cc1	94.0	4.7*	-4.0	2.0	99.0
O=C(N/N=C/c1ccc(Cl)cc1Cl)c1ccc2nc[nH]c2c1	101.0	8.8*	5.0	-0.9	102.0
CCOC(=O)C1=C(O)/C(=C/c2cc(OC)c(O)c(OC)c2)SC1=Nc1ccc(OC)cc1	102.0	-3.3	2.0	-1.4	102.0
O=C(Nc1ccc(Cl)c(C(F)(F)F)c1)C1CCCN(S(=O)(=O)c2cnc[nH]2)C1 (stereo not drawn)	102.0	6.6*	4.0	-1.6	104.0
Cc1cccc(NS(=O)(=O)c2ccc3c(c2)Cc2cc(S(=O)(=O)Nc4cccc(C)c4C)ccc2-3)c1C	-3.0*	-4.0	0.0	-2.0	88.0
O=C(CCC(F)(F)F)N1CCCC(CO)(CCc2ccccc2)C1 (stereo not drawn)	102.0	-4.0	10.0	-2.8	102.0
Cc1ccc2c(CN3CCN(Cc4ccccc4)CC3)cc(=O)oc2c1C	107.0	-0.4	7.0	9.9*	108.0
COc1cc(C(=O)NC(c2ccccc2)c2ccccc2)cc(OC)c1C	101.0	-1.1	3.0	-3.3	108.0
CCOC(=O)c1c(C)n(-c2ccc(C)cc2)c2ccc(OCC(O)CNCCCO)cc12 (stereo not drawn)	181.0*	-2.2	40.0	-0.1	106.0
COc1ccc(/C=N/NC(=O)c2cc(C)oc2C)cc1OCc1ccccc1	92.0	-1.6	3.0	-3.0	101.0
Cc1ccc(OCC(=O)Nc2ccc(CN3CCOCC3)cc2)cc1	102.0	-2.2	4.0	-2.4	96.0
CCCCC1=CC2=C(c3ccco3)C(=O)C(C)(OC(=O)c3ccc(OC)cc3)C(=O)C2=CN1CCc1ccccn1 (stereo not drawn)	122.0	.	2.0	.	116.0
COCCNC(=O)C(OC(=O)c1ccco1)c1ccccc1Cl (stereo not drawn)	108.0	-3.8	4.0	0.6	107.0
CCOc1cccc2sc(N(CCN(C)C)C(=O)c3cc4ccccc4cc3OC)nc12	149.0*	-1.2	19.0	3.0	101.0
CC(C)OC(=O)c1c2c(n3ccccc13)C(=O)c1ccccc1C2=O	35.0*[inhibitor]	2.2	-46.0	0.4	94.0
CC(=O)c1ccc(C(=O)Nc2ccc3c(c2)C(=O)NC3=O)cc1	87.0	6.1*	-8.0	0.5	88.0
CN1/C(=C\C(=S)NC(=O)c2ccccc2Cl)C(C)(C)c2ccccc21	1.0*	1.0	0.0	1.9	86.0
SMILES	MEKK2 WT-MEK5	IMP-1 inhibitor	MEKK2mut PB1 HTS	VIM-2 inhibitor	MEKK3 PB1 HTS
Cn1c2ccccc2c(=O)c2ccc(-c3ccc4c(c3)OCO4)cc21	87.0	-0.7	-3.0	9.3*	94.0
Oc1c(Cl)cc(Cl)cc1CNc1ccc(Br)cn1	118.0	6.1*	3.0	-2.1	106.0
CCN1CCN(CCCNC(=O)c2cc3c(s2)-c2ccccc2OC3)CC1	111.0	-0.6	3.0	1.5	102.0
O=C(O)c1cccc(Nc2nc(-c3cc4ccccc4oc3=O)cs2)c1	109.0	6.2*	2.0	0.9	107.0
CCOC(=O)c1nn(-c2cccc(Cl)c2)c2nc(Nc3ccccc3)cc(=O)n12	101.0	-1.7	-1.0	2.0	102.0
Cc1ccccc1NC(=O)c1c(F)c(F)c(F)c(F)c1F	95.0	-3.6	-7.0	0.0	91.0
CCn1cc(C(=O)NCc2ccco2)c(=O)c2cc(S(=O)(=O)N3CCc4ccccc4C3)ccc21	91.0	-2.5	-3.0	-3.1	96.0
O=C(NCc1ccc(C(F)(F)F)cc1)C1CC(c2ccc(C(F)(F)F)cc2)=NO1 (stereo not drawn)	97.0	.	1.0	.	105.0
CCc1ccc(NC(=S)/N=C(\N)Nc2nc(C)c3cc(CC)ccc3n2)cc1	96.0	-2.7	0.0	-4.8	95.0
CCc1ccccc1NC(=O)CCS(=O)(=O)c1ccc(Br)cc1	100.0	34.2*	-3.0	-1.7	98.0
COc1ccc(NC(=O)CCS(=O)(=O)c2ccc(OC)cc2)cc1	111.0	-0.8	4.0	-2.2	114.0
Cn1ccnc1C(O)c1ccccc1 (stereo not drawn)	102.0	-2.0	1.0	-0.6	102.0
O=C(NCCN1CCCC1)C1(S(=O)(=O)c2ccc(Cl)cc2)CC1	103.0	-3.6	6.0	-3.4	102.0
CCOc1ccc(NC(=S)Nc2ccc(OCC)cc2)cc1	104.0	-1.7	-1.0	-0.1	116.0
NC(N)=NS(=O)(=O)c1ccc(NC(=S)NC(=O)c2ccncc2)cc1	107.0	1.3	2.0	0.5	106.0
CCN(CC)c1ccc(/C=C/c2cc(-c3ccccc3)c3ccccc3n2)cc1	93.0	-0.1	2.0	0.0	74.0*[inhibitor]
COC(=O)c1[nH]c2ccc(Cl)cc2c1NC(=O)CCN1CCN(C2CCCCC2)CC1	105.0	8.0*	0.0	-1.5	99.0
COc1ccc(-c2cc(C3CC3)nc(N)c2C#N)cc1	99.0	-1.3	2.0	8.8*	100.0
O=C(O)CCN1C(=O)/C(=C2\C(=O)N(Cc3ccc(F)cc3)c3ccccc32)SC1=S	98.0	51.0*	-4.0	-0.6	98.0
COc1ccc(-c2coc3cc(OC(=O)N4CCOCC4)ccc3c2=O)cc1	92.0	0.1	-9.0	0.6	84.0
COc1ccc(C(CCNCc2ccccc2)c2ccc(F)cc2)cc1 (stereo not drawn)	103.0	-4.6	5.0	0.6	94.0
Cc1cc(N2CCN(c3ccccn3)CC2)n2nc(C)nc2n1	97.0	-0.8	12.0	10.4*	96.0
CC1CC(C)CN(CCCNC(=O)c2cc3c(s2)-c2ccccc2OC3)C1 (stereo not drawn)	142.0*	-0.9	25.0*	-1.1	106.0
C(=N\Nc1nncc2ccccc12)/c1ccccn1	109.0	6.5*	15.0	0.8	106.0
Cc1cc(C(=O)N/N=C/C=C/c2ccc(Br)cc2)n[nH]1	98.0	0.3	-3.0	-5.5	95.0
CN(Cc1ccccc1)C(=O)C1CCN(S(=O)(=O)c2ccc3nc4c(c(C(=O)O)c3c2)CCCC4)CC1	98.0	5.5*	-2.0	1.0	97.0
CCCCNC(=S)Nc1ccc(Cl)cc1	97.0	-2.8	-1.0	-4.9	105.0
O=C(O/N=C(\c1ccccc1)c1ccncc1)c1ccccc1F	-8.0*	-1.8	4.0	-3.5	104.0
